According to ChEMBL document CHEMBL1137629, “Antiproliferative effect of dihydroxyacetone on Trypanosoma brucei bloodstream forms: cell cycle progression, subcellular alterations, and cell death” (Antimicrob Agents Chemother, 2007):
Activity calls are given as the source filed them. The rule behind the calls is not given here.

Tests used:
Trypanosoma brucei [1] = experiment: Trypanocidal activity against Trypanosoma brucei bloodstream form assessed as cell death at 1 mM after 40 mins by spectrophotometry; type: functional, organism-based
Trypanosoma brucei [2] = experiment: Trypanocidal activity against Trypanosoma brucei bloodstream form at > 1 mM; type: functional, organism-based
Trypanosoma brucei [3] = experiment: Trypanocidal activity against Trypanosoma brucei bloodstream form assessed as cell death at 1 mM by spectrophotometry in presence of 1 mM glucose; type: functional, organism-based
Trypanosoma brucei [4] = experiment: Effect on morphological changes in Trypanosoma brucei bloodstream form assessed as presence of kinetoplast after 24 hrs using DAPI staining by phase-contrast microscopy; type: functional, organism-based
In short: (§1)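 Bloodstream forms (MITat 1.2, EATRO 427) grown 24 h with or without DHA. Aliquots washed twice in PBS, resuspended, placed on slides and fixed with methanol. Stained 5 min with DAPI (0.1 μg/ml final), then washed. Phase-contrast and fluorescence images scored for nucleus/kinetoplast numbers (1N1K, 1N2K, 2N2K, 2N1K, abnormal). n = 4, Student's t test, SD.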

Trypanosoma brucei [5] = experiment: Effect on morphological changes in Trypanosoma brucei bloodstream form assessed as increase in cisternal and vesicular structures within cytosol at 3 mM after 24 hrs by transmission electron microscopy; type: functional, organism-based
In short: (§2)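 Parasites exposed 24 h to 3 mM DHA. 10⁸ cells fixed 1 h at 4°C in 2% glutaraldehyde in 0.2 M sodium cacodylate with 0.12 M sucrose, held overnight in buffer, postfixed in 1.5% osmium tetroxide and stained with 0.5% uranyl acetate. Dehydrated in ethanol, cleared in propylene oxide, embedded in Agar 100. Sections stained with 5% uranyl acetate and 0.4% lead citrate for TEM. Rapamycin (5 μM) served as the autophagy positive control.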

Trypanosoma brucei [6] = experiment: Effect on morphological changes in Trypanosoma brucei bloodstream form assessed as increase in mitochondrion size at 3 mM after 24 hrs by transmission electron microscopy; type: functional, organism-based; in short: as §2
Trypanosoma brucei [7] = experiment: Effect on cell cycle of Trypanosoma brucei bloodstream form assessed as increase in cells with two nuclei and two kinetoplasts at 1 to 3 mM using DAPI staining by phase-contrast microscopy; type: functional, organism-based; in short: as §1
Trypanosoma brucei [8] = experiment: Effect on cell cycle of Trypanosoma brucei bloodstream form assessed as induction of necrosis at 2 mM after 24 hrs using propidium iodide staining by FACS analysis; type: functional
In short: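 Bloodstream forms exposed 24 h at 37°C, 5% CO₂. Cells at 2 × 10⁶/ml incubated 10 min with propidium iodide (5 μg/ml), and uptake read by flow cytometry as a measure of membrane integrity. Digitonin (6 μM) served as the necrosis positive control.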

Trypanosoma brucei [9] = experiment: Cell cycle arrest in Trypanosoma brucei bloodstream form assessed as accumulation at G2/M phase at 2 mM after 24 hrs using propidium iodide staining by FACS analysis; type: functional
In short: (§3)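 T. brucei bloodstream forms (MITat 1.2, strain EATRO 427), axenic culture at 37°C, 5% CO₂. Treated 24 h. At least 5 × 10⁵ cells washed in PBS, lysed hypotonically 30 min at room temperature in 10 mM phosphate buffer pH 7.4 with 6 μM digitonin. Nuclei stained with propidium iodide (10 μg/ml final) and analysed by flow cytometry for G₁/S/G₂ distribution and degraded DNA.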

Trypanosoma brucei [10] = experiment: Effect on cell cycle of Trypanosoma brucei bloodstream form assessed as DNA content at 5 uM after 24 hrs using propidium iodide staining by FACS analysis; type: functional; in short: as §3
Trypanosoma brucei [11] = experiment: Effect on morphological changes in Trypanosoma brucei bloodstream form assessed as dilation of mitochondrial membrane at 3 mM after 24 hrs by transmission electron microscopy; type: functional, organism-based; in short: as §2
Trypanosoma brucei [12] = experiment: Induction of apoptosis-like programmed cell death in Trypanosoma brucei bloodstream form assessed as phosphatidylserine exposure in outer leaflet of plasma membrane at 3 mM after 24 hrs by V-Fluos staining staining; type: functional
In short: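 After 24 h DHA exposure of axenic bloodstream-form T. brucei MITat 1.2 (EATRO 427; 37°C, 5% CO₂), cells were washed in HEPES buffer (10 mM, pH 7.4, 140 mM NaCl, 5 mM CaCl₂). They were then stained with annexin V-Fluos for 15 min at 4°C and analysed by flow cytometry.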

Trypanosoma brucei [13] = experiment: Induction of apoptosis-like programmed cell death in Trypanosoma brucei bloodstream form assessed as increase in intracellular reactive oxygen species production at 5 uM after 24 hrs by FACS analysis; type: functional

SMILES: O=C(CO)CO [DIHYDROXYACETONE]
- Activity (Trypanosoma brucei [1]): Active
- Activity (Trypanosoma brucei [2]): Active
- Activity (Trypanosoma brucei [3]): inactive
- Activity (Trypanosoma brucei [4]): Dose-dependent effect
- Activity (Trypanosoma brucei [5]): Active
- Activity (Trypanosoma brucei [6]): Active
- Activity (Trypanosoma brucei [7]): Active
- Activity (Trypanosoma brucei [8]): 8.3%
- Activity (Trypanosoma brucei [9]): <=70%
- Activity (Trypanosoma brucei [10]): 47%
- Activity (Trypanosoma brucei [11]): Active
- Activity (Trypanosoma brucei [12]): 11.9%
- Activity (Trypanosoma brucei [13]): 33.6%
